Measured values from ChEMBL document CHEMBL4725480 (ACS Med Chem Lett, 2020).
The source made the active and inactive calls. The calls are words filed in the database; no cut-off is given here.

Key:
[1] = molecular target: NAD-dependent protein deacylase sirtuin-6 (Homo sapiens) (UniProt Q8N6T7); test: Activation of N-terminal His-tagged human SIRT6 (1 to 355 residues) expressed in Escherichia coli M15(pREP4) assessed as increase in deacetylation activity using FdL1 substrate peptide incubated for 1 hr in presence of NAD+ by fluorescence assay; conditions: filed as activator
Chain of NAD-dependent protein deacylase sirtuin-6 (Homo sapiens) (Q8N6T7 whole entry, the tested form may be a part): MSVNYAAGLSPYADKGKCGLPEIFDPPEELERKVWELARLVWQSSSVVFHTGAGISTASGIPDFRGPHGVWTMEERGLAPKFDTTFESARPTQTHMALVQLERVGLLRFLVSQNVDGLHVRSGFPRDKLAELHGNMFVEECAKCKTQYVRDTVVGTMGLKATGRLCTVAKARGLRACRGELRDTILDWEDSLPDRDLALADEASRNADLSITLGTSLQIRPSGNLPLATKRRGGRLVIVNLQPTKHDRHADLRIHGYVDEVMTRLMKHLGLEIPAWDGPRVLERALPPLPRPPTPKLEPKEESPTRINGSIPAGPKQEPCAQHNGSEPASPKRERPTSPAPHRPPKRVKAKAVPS
Outline: (§1)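 Deacetylation assay with the fluorophore-labelled FdL substrate, run alongside a control for artificial effects from the compound interacting with the fluorophore; fluorescence read-out.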

[2] = molecular target: NAD-dependent protein deacylase sirtuin-6 (Homo sapiens) (UniProt Q8N6T7); test: Activation of N-terminal His-tagged human SIRT6 (1 to 355 residues) expressed in Escherichia coli M15(pREP4) assessed as increase in deacetylation activity using acetyl-H3K9 peptide as substrate incubated for 2 hrs in presence of NAD+ by mass spectrometric analysis relative to control
Outline: (§2)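 Deacetylation measured by mass spectrometry using an unlabelled acetylated peptide that represents the physiological histone H3 Lys9 site (H3K9ac); compound tested across a dose range.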

[3] = molecular target: NAD-dependent protein deacylase sirtuin-6 (Homo sapiens) (UniProt Q8N6T7); test: Activation of N-terminal His-tagged human SIRT6 (1 to 355 residues) expressed in Escherichia coli M15(pREP4) assessed as increase in deacetylation activity using acetyl-H3K9 peptide as substrate incubated for 2 hrs in presence of NAD+ by mass spectrometric analysis; conditions: filed as activator; outline: as §2
[4] = molecular target: NAD-dependent protein deacylase sirtuin-6 (Homo sapiens) (UniProt Q8N6T7); test: Activation of N-terminal His-tagged human SIRT6 (1 to 355 residues) expressed in Escherichia coli M15(pREP4) assessed as increase in substrate deacetylation activity using FdL1 substrate peptide at 250 to 1000 uM incubated for 1 hr in presence of NAD+ by fluorescence assay; conditions: filed as activator, dose microM 250-1000, time 1.0 hrs; outline: as §1
[5] = molecular target: NAD-dependent protein deacylase sirtuin-6 (Homo sapiens) (UniProt Q8N6T7); test: Activation of His-tagged N-terminal truncated human SIRT6 (13 to 355 residues) expressed in Escherichia coli BL21 (DE3) codon+ cells assessed as increase in deacetylation activity using acetyl-H3K9 peptide as substrate incubated for 2 hrs in presence of NAD+ by mass spectrometric analysis relative to control; conditions: filed as activator
[6] = molecular target: T1, NAD-dependent protein deacetylase sirtuin-2 (Homo sapiens, UniProt Q8IXJ6); test: Inhibition of N-terminal His-tagged human recombinant SIRT2 (55 to 356 residues) expressed in Escherichia coli Rossetta2 cells assessed as decrease in substrate deacetylation activity using QPK(acetyl-K) as substrate at 250 to 1000 uM incubated for 30 mins by fluorescence based analysis; conditions: 0.5 h, dose 250-1000 µM
T1 sequence (Q8IXJ6 whole entry): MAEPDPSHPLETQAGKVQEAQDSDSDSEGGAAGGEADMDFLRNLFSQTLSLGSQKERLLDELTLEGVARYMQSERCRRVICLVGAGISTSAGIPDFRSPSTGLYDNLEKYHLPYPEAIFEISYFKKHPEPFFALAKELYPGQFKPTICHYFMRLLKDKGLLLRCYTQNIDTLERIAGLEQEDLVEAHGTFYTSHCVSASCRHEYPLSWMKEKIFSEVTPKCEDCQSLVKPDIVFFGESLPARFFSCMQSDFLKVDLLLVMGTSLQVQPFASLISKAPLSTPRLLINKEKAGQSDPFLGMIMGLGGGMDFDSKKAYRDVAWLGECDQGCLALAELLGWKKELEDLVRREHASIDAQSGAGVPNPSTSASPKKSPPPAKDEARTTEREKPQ

[7] = molecular target: T2, NAD-dependent protein deacetylase sirtuin-3, mitochondrial (Homo sapiens, UniProt Q9NTG7); test: Inhibition of N-terminal His-tagged human recombinant SIRT3 (118 to 399 residues) expressed in Escherichia coli assessed as decrease in substrate deacetylation using QPK(acetyl-K) as substrate at 250 to 1000 uM incubated for 30 mins by fluorescence based analysis; conditions: 0.5 h, dose 250-1000 µM
T2 sequence (Q9NTG7 whole entry): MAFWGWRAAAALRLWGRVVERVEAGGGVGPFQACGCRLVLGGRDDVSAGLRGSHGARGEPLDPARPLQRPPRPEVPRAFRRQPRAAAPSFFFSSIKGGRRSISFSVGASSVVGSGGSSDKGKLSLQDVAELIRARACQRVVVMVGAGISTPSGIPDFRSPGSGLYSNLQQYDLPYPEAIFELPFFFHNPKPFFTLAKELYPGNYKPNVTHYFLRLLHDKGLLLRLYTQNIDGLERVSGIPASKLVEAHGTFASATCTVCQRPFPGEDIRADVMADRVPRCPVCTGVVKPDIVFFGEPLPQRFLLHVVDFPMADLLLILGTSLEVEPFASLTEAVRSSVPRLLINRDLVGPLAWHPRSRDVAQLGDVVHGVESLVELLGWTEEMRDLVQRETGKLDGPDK

[8] = molecular target: T3, NAD-dependent protein deacetylase sirtuin-1 (Homo sapiens, UniProt Q96EB6); test: Inhibition of N-terminal His-tagged human full length recombinant SIRT1 expressed in Escherichia coli at 250 to 1000 uM by fluorescence based analysis; conditions: dose 250-1000 µM
T3 sequence (Q96EB6 whole entry): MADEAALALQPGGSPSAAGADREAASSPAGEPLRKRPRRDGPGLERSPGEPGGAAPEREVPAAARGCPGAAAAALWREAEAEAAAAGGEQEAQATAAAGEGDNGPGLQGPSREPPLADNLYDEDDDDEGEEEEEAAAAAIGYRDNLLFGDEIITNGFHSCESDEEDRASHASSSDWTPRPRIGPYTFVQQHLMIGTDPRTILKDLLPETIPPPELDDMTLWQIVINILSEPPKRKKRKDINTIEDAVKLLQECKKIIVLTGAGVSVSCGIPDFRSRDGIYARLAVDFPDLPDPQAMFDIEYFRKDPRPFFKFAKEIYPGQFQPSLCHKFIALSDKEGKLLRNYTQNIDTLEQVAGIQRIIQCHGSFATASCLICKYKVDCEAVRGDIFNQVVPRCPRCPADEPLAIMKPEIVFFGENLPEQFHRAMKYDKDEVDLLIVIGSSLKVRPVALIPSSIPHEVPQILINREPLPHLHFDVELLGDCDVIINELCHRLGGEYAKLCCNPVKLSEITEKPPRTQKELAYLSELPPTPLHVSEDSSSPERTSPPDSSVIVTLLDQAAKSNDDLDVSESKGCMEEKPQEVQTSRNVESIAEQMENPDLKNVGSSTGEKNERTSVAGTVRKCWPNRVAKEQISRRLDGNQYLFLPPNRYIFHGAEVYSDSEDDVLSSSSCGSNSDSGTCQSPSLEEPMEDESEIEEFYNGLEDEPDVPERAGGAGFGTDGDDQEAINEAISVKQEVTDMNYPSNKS

CC(C)n1c(/C=C/C(O)CC(O)CC(=O)O)c(-c2ccc(F)cc2)c2ccccc21 (stereo not drawn) [FLUVASTATIN]
Activity [1]: Active
fold change (FC) [2]: > 3
Activity [3]: Dose-dependent effect
Activity [4]: Active
fold change (FC) [5]: 4
inhibition (INH) [6]: Active
inhibition (INH) [7]: Active
inhibition (INH) [8]: Active
